Active and inactive are the calls of the source. The rule behind the calls is not given here.
Columns and labels:
Rattus norvegicus [1] = assay: Antihypertensive activity in spontaneously hypertensive rat assessed as reduction in diastolic arterial pressure at 40 mg/kg, po at 6 hrs; format: functional, organism-based; parameters: dose 40 mg/kg; conditions: Artery
Outline: (§1)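 Spontaneously hypertensive rats received a single oral dose of 40 or 80 mg/kg. Systolic, diastolic and mean arterial pressure were recorded from 0 to 24 h after dosing, with heart rate monitored in parallel. Data are given as mean ± SEM (n = 8), and significance was tested against the respective control (p < 0.05, p < 0.01).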

Rattus norvegicus [2] = assay: Antihypertensive activity in spontaneously hypertensive rat assessed as reduction in systolic arterial pressure at 40 mg/kg, po measured up to 24 hrs; format: functional, organism-based; parameters: dose 40 mg/kg; conditions: Artery; outline: as §1
Rattus norvegicus [3] = assay: Antihypertensive activity in spontaneously hypertensive rat assessed as reduction in diastolic arterial pressure at 80 mg/kg, po up to 24 hrs; format: functional, organism-based; parameters: dose 80 mg/kg; conditions: Artery; outline: as §1
Rattus norvegicus [4] = assay: Antihypertensive activity in spontaneously hypertensive rat assessed as reduction in systolic arterial pressure at 80 mg/kg, po measured up to 24 hrs; format: functional, organism-based; parameters: dose 80 mg/kg; conditions: Artery; outline: as §1
Rattus norvegicus [5] = assay: Toxicity in spontaneously hypertensive rat assessed as change in basal heart rate at 50 mg/kg, po measured up to 24 hrs; format: organism-based; parameters: dose 50 mg/kg, route oral; conditions: in vivo
Rattus norvegicus [6] = assay: Antihypertensive activity in spontaneously hypertensive rat assessed as reduction in mean arterial pressure at 80 mg/kg, po up to 24 hrs; format: functional, organism-based; parameters: dose 80 mg/kg; conditions: Artery; outline: as §1
Rattus norvegicus [7] = assay: Antihypertensive activity in spontaneously hypertensive rat assessed as reduction in diastolic arterial pressure at 80 mg/kg, po at 6 hrs; format: functional, Artery; parameters: scale not given: the % may be the effect or the level left; outline: as §1

Compound	Activity (Rattus norvegicus [1])	Activity (Rattus norvegicus [2])	Activity (Rattus norvegicus [3])	Activity (Rattus norvegicus [4])	Activity (Rattus norvegicus [5])	Activity (Rattus norvegicus [6])	Activity (Rattus norvegicus [7]) [%]
C[C@H](CS)C(=O)N1CCC[C@H]1C(=O)O	Active	Active					
CC1OCc2c(ccc(O)c2O)C1=O (racemic)			Active	Active	Non-toxic	Active	
C[C@H]1OCc2c(ccc(O)c2O)C1=O			Active	Active	Non-toxic	Active	30
C[C@@H]1OCc2c(ccc(O)c2O)C1=O			Active	Active	Non-toxic	Active	

Source: ChEMBL document CHEMBL2169763, “Chiral separation, configurational identification and antihypertensive evaluation of (±)-7,8-dihydroxy-3-methyl-isochromanone-4” (Bioorg Med Chem Lett, 2012)
